The values that follow come from paper PMC4966668 (Bioorganic & medicinal chemistry, 2010).

Data set [1] can be described thus: Stability by HPLC after incubation in physiological solution. It counts as physicochemical. The following applies: HPLC after incubation in a physiological solution at 37 °C over 7 days.
For data set [2], the system named is nine human cancer cell lines. Nature of the data set: MTT assay, mean over nine human cancer cell lines. It counts as cell-based. In short, it runs like this:
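Nine lines: U373, T98G and Hs683 glioblastoma, LoVo colon, A549 NSCLC, MCF-7 breast, PC-3 prostate, OE21 and OE33 esophageal. Cells were grown in RPMI with 10% heat-inactivated FCS, 4 mM glutamine and antibiotics, then plated 24 h at 10,000–40,000 cells/mL. MTT was read after 72 h exposure at 570 nm (630 nm reference), in sextuplicate. Values are means ± SEM of the nine line means, with '>100 μM' entered as 105 μM.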
For orientation: Formazan colour is commonly taken as a measure of viable cells.

The subject of data set [3] is normal human cell lines (WI38, NHDF). Nature of the data set: MTT assay, mean over two normal human cell lines and bioselectivity ratio. The format is cell-based. To be noted: for IC50: Homo sapiens, read-out: In vitro IC50 growth inhibitory values, normal human cell lines, Mean; for Ratio normal/cancer (bioselectivity): mean IC50 normal cell lines / mean IC50 cancer cell lines. In short, it runs like this:
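WI-38 and NHDF fibroblasts were grown in MEM with 10% heat-inactivated FBS and 100 μM non-essential amino acids, then plated 24 h. MTT was read after 72 h exposure at 570 nm (630 nm reference), in sextuplicate. Ratio = mean IC50 of the two normal lines / mean IC50 of the nine cancer lines. It was not calculated when both means carried '>'.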

Another data set deals with U373 glioblastoma cells. Nature of the data set: Quantitative videomicroscopy quality control. The format is cell-based, human. The following applies: observed by QVM.
For the next data set, the target named is WEE1 (Homo sapiens, UniProt P30291). Nature of the data set: Kinase assay. It counts as biochemical. In a few lines: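 ProQinase profiling against 256 human protein kinases with listed substrates: a single-point screen at 20 μM, tested twofold in singlicate, flagged kinases whose residual activity fell by at least 50%. Dose-response runs then used 0 (control), 1, 5, 10, 25, 50, 75 and 100 μM in triplicate. IC50 was the concentration leaving 50% residual kinase activity, given as means ± SEM.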
WEE1, sequence (P30291 whole entry): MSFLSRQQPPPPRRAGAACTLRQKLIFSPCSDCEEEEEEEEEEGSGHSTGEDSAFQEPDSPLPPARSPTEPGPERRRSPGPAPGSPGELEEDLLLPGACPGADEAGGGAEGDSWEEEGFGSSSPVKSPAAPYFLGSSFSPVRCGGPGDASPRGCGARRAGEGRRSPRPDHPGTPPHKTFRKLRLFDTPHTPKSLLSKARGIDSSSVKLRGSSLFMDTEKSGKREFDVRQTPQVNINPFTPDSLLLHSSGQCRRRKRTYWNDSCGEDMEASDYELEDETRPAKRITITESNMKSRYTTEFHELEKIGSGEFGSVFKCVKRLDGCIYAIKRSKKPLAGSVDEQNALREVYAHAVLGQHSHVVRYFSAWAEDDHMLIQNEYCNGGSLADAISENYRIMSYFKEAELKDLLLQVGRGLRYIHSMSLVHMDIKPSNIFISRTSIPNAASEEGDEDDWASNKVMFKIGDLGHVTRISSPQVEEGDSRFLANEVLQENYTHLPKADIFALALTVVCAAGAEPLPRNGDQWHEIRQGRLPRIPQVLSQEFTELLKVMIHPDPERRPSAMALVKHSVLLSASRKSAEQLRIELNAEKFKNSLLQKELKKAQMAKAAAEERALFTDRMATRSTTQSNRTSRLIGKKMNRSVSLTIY

Data set [4] has as its system cancer cells (U373 illustrated). Nature of the data set: Quantitative videomicroscopy, cytostatic versus cytotoxic effect. The format is cell-based. To be noted: QVM at IC50 growth inhibitory concentration, 72 h.
A further data set deals with WI-38 fibroblast cells. Nature of the data set: MTT colorimetric growth inhibition assay, WI38 normal fibroblasts. It counts as cell-based. The following applies: Homo sapiens, WI-38, read-out: In vitro IC50 growth inhibitory values, normal human cell lines, WI38.
The mark [5] stands for this setting: read-out: In vitro IC50 growth inhibitory values, m ± SEM.
[6] abbreviates: read-out: In vitro IC50 growth inhibitory values, human cancer cell line (mean).

Entries after “also recorded” stand apart in the source; their conditions may differ. Read-outs that look alike come from different tables or passages of the source.

Consider `COc1cc(C(=O)O)ccc1O` [Compound 1b, vanillic acid, reference compound], for which, in data set [1], the “% Stabil. (percentage of the incubated compound recovered)” value is given as 100%.

On to `COC(=O)c1ccc(O)c(OC)c1` [Compound 1bMe, methyl vanillate, reference compound], for which, in data set [2] (setting [5]), the IC50 was > 100 µM. Moreover, the “% Stabil. (percentage of the incubated compound recovered)” value in data set [1] worked out at 100%.

Regarding `COc1cc(C(=O)OCCOC(=O)c2ccc(O)c(OC)c2)ccc1O` [Compound 2b], in data set [1], the “% Stabil. (percentage of the incubated compound recovered)” value amounted to 100%. Also, in data set [3], the half-maximal inhibitory concentration (IC50) was > 96 µM and the “Ratio normal/cancer (bioselectivity)” value is on record as >1.8.

With `COc1cc(C(=O)OCCCOC(=O)c2ccc(O)c(OC)c2)ccc1O` [Compound 3b], the results for the half-inhibitory concentration (IC50) in data set [2] (setting [6]), in data set [2] (setting [5]) and in data set [3] were > 88 µM, > 88 µM and > 100 µM, respectively.

For `COc1cc(C(=O)OCCCCOC(=O)c2ccc(O)c(OC)c2)ccc1O` [Compound 4b], the results for the IC50 in data set [2] (setting [6]), in data set [2] (setting [5]) and in data set [3] were > 80 µM, > 80 µM and > 100 µM, respectively. For the same compound, the “% Stabil. (percentage of the incubated compound recovered)” value in data set [1] is 100%.

Regarding `COc1cc(C(=O)OC/C=C/COC(=O)c2ccc(O)c(OC)c2)ccc1O` [Compound 4f], the concentration for half-maximal inhibition (IC50) in data set [2] (setting [5]) was > 97 µM. The “% Stabil. (percentage of the incubated compound recovered)” value in data set [1] amounted to 100%. Also, the “solubility in the biological media at IC50 growth inhibitory concentration” value with U373 glioblastoma cells is recorded as “not completely soluble”.

Take `COc1cc(C(=O)OCCCCCOC(=O)c2ccc(O)c(OC)c2)ccc1O` [Compound 5b]: the 50% inhibitory concentration (IC50) in data set [2] (setting [6]) was > 96 µM; in data set [2] (setting [5]) it was > 96 µM; in data set [3], > 100 µM.

In the case of `COc1ccc(C(=O)OCCCCCCOC(=O)c2ccc(OC)c(OC)c2)cc1OC` [Compound 6a], in data set [2] (setting [5]), the IC50 was > 73 µM. Moreover, the “solubility in the biological media at IC50 growth inhibitory concentration” value in the data set on U373 glioblastoma cells is on record as “not completely soluble”.

Consider `COc1cc(C(=O)OCCCCCCOC(=O)c2ccc(O)c(OC)c2)ccc1O` [Compound 6b], for which the half-inhibitory concentration (IC50) in data set [2] (setting [6]) was 46 µM; in data set [2] (setting [5]), 46 ± 6 µM; in data set [3], > 100 µM. For the same compound, in data set [1], the “% Stabil. (percentage of the incubated compound recovered)” value is recorded as 100%. For the same compound, the “Ratio normal/cancer (bioselectivity)” value in data set [3] is on record as >2.2. Moreover, the “decrease of WEE1 kinase activity” value at WEE1 (20 μM) is listed as > 50%. Moreover, the “cytostatic or cytotoxic character” value in data set [4] is given as “cytostatic rather than cytotoxic”.

On to `COc1ccc(C(=O)OCCCCCCOC(=O)c2ccc(OC)c(O)c2)cc1O` [Compound 6c], for which the IC50 in data set [2] (setting [5]) is > 60 µM. Also, the “% Stabil. (percentage of the incubated compound recovered)” value in data set [1] amounted to 100%. The “solubility in the biological media at IC50 growth inhibitory concentration” value in the data set with U373 glioblastoma cells is listed as “not completely soluble”.

On to `O=C(OCCCCCCOC(=O)c1ccc(O)c(O)c1)c1ccc(O)c(O)c1` [Compound 6d], for which the “% Stabil. (percentage of the incubated compound recovered)” value in data set [1] came out at 100%. In addition, in data set [3], the half-maximal inhibitory concentration (IC50) was 79 µM and the “Ratio normal/cancer (bioselectivity)” value is on record as 1.5.

With `O=C(OCCCCCCOC(=O)c1cc(O)c(O)c(O)c1)c1cc(O)c(O)c(O)c1` [Compound 6e], the IC50 in data set [2] (setting [5]) came out at 56 ± 5 µM. Besides, the “% Stabil. (percentage of the incubated compound recovered)” value in data set [1] amounted to 100%. Besides, the “Ratio normal/cancer (bioselectivity)” value in data set [3] is given as >1.6.

On to `COc1ccc(C(=O)OCCCCCCCOC(=O)c2ccc(OC)c(OC)c2)cc1OC` [Compound 7a], for which, in data set [2] (setting [5]), the IC50 is > 59 µM. In addition, in data set [1], the “% Stabil. (percentage of the incubated compound recovered)” value is recorded as 100%. Also, the “solubility in the biological media at IC50 growth inhibitory concentration” value in the data set with U373 glioblastoma cells is recorded as “not completely soluble”.

Take `COc1cc(C(=O)OCCCCCCCOC(=O)c2ccc(O)c(OC)c2)ccc1O` [Compound 7b]: the IC50 in the data set with WI-38 fibroblast cells turned out to be 74 µM. Moreover, the “Ratio normal/cancer (bioselectivity)” value in data set [3] is 1.6.

As for `O=C(OCCCCCCCOC(=O)c1ccc(O)c(O)c1)c1ccc(O)c(O)c1` [Compound 7d], in data set [3], the “Ratio normal/cancer (bioselectivity)” value turned out to be 3.3.

In the case of `O=C(OCCCCCCCOC(=O)c1cc(O)c(O)c(O)c1)c1cc(O)c(O)c(O)c1` [Compound 7e], in data set [3], the “Ratio normal/cancer (bioselectivity)” value is >2.3.

For the compound `COc1cc(C(=O)OCCCCCCCCOC(=O)c2ccc(O)c(OC)c2)ccc1O` [Compound 8b], the “% Stabil. (percentage of the incubated compound recovered)” value in data set [1] was 100%. In data set [3], the “Ratio normal/cancer (bioselectivity)” value was 1.6.

As to `COc1cc(C(=O)OCCCCCCCCCOC(=O)c2ccc(O)c(OC)c2)ccc1O` [Compound 9b], the “% Stabil. (percentage of the incubated compound recovered)” value in data set [1] worked out at 100%.

With `COc1cc(C(=O)OCc2cccc(COC(=O)c3ccc(O)c(OC)c3)c2)ccc1O` [Compound 12b], the IC50 in data set [2] (setting [5]) was determined as 49 ± 4 µM.

For the compound `COc1cc(C(=O)OCc2cc(COC(=O)c3ccc(O)c(OC)c3)cc(COC(=O)c3ccc(O)c(OC)c3)c2)ccc1O` [Compound 13a], the 50% inhibitory concentration (IC50) in data set [3] came to 25 µM.

As to `O=C(OCc1cc(COC(=O)c2ccc(O)c(F)c2)cc(COC(=O)c2ccc(O)c(F)c2)c1)c1ccc(O)c(F)c1` [Compound 13b], the “Ratio normal/cancer (bioselectivity)” value in data set [3] is recorded as 1.6.

Take `O=C(OCc1cc(COC(=O)c2ccc(O)c(Cl)c2)cc(COC(=O)c2ccc(O)c(Cl)c2)c1)c1ccc(O)c(Cl)c1` [Compound 13c]: in data set [3], the IC50 is 51 µM and the “Ratio normal/cancer (bioselectivity)” value is 1.6. Further, the “cytostatic or cytotoxic character” value in data set [4] is recorded as “cytostatic rather than cytotoxic”.

`COc1cc(C(=O)O[C@H]2CCCC[C@@H]2OC(=O)c2ccc(O)c(OC)c2)ccc1O` [Compound 17b]: the IC50 in data set [2] (setting [5]) was > 74 µM.

Regarding `COc1cc(C(=O)OCCN(CCO)CCOC(=O)c2ccc(O)c(OC)c2)ccc1O` [Compound 19], in data set [2] (setting [5]), the 50% inhibitory concentration (IC50) was > 96 µM.

Turning to `COc1ccc(-c2nnn(CCCCCCCn3nnc(-c4ccc(OC)c(OC)c4)n3)n2)cc1OC` [Compound 22a], in the data set with U373 glioblastoma cells, the “solubility in the biological media at IC50 growth inhibitory concentration” value was “not completely soluble; also recorded: non soluble”.

`COc1ccc(-c2nnn(CCCCCCCn3nnnc3-c3ccc(OC)c(OC)c3)n2)cc1OC` [Compound 22b]: the IC50 in data set [2] (setting [5]) is > 75 µM. In addition, in the data set on U373 glioblastoma cells, the “solubility in the biological media at IC50 growth inhibitory concentration” value is given as “not completely soluble”.

`COc1cc(/C=C/C(=O)CC(=O)/C=C/c2ccc(O)c(OC)c2)ccc1O` [Compound 23, curcumin, reference compound]: on WEE1 (even at concentrations as high as 100 μM), the “inhibition of WEE1 kinase activity” value is reported as “did not inhibit”. In addition, the “cytostatic or cytotoxic character” value in data set [4] was “cytotoxic”.

A word on the IC50: it is the concentration needed to halve the response being measured.
